697 NFkB inh – inhibitors of the PMA/ionomycin-induced NF-kB reporter in 697 B cells | 697 B-cell NF-kB luciferase reporter, 16 h | inhibition, % at 4 µM | hit rate 0.33% among 330,000 | AID 435022; in the data active = inhibition above about 35%
Jurkat NFkB inh – lowers PMA/ionomycin-induced NF-kB signal in Jurkat cells; PMA/ionomycin-induced NF-kB luciferase reporter, luminescence; inhibition, % at 4 µM; hit rate 0.53% among 330,000; in the data active = inhibition above about 50%
CHOP UPR activ – activators of apoptotic arm of unfolded protein response (CHOP). CHO-CHOP luciferase reporter, UPR activation, luminescence; percent of tunicamycin response over DMSO baseline. hit rate 0.34% among 330,000. AID 449763. activation, % at 10 µM;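 active = at 10 µM dose, activation of 40% or more, normalized to positive control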
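Test system: CHO-CHOP cells, stable luciferase reporter of PERK-eIF2a-CHOP signalling | Quantity: 500 CHO-CHOP cells per well | Buffer or medium: F12 plus 10% serum | Compound dosing: 10 µM single point, 0.5% DMSO | Schedule: 6 h compound treatment, 37 °C | Signal: Luciferase luminescence | Control set: Tunicamycin high control, DMSO low control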
UPR XBP1 act – adaptive UPR (XBP1) activation. hit rate 0.33% among 330,000. activation, % at 20 µM. AID 463104. CHO-XBP1 luciferase reporter, IRE1-XBP1 UPR activation, luminescence; percent of tunicamycin response, DMSO as zero;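 active = versus positive control, 20 µM dose yields 30% or more activation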
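Material: CHO-XBP1 cells stably carrying IRE1-XBP1-driven luciferase reporter | Medium: F12 with 10% serum | Compound dosing: 20 µM single concentration, DMSO 1% | Incubation: Overnight seeding at 37 °C, 6 h compound treatment at 37 °C | Detection: Steady-Glo luminescence read | Read-out basis: % activation of reporter signal versus tunicamycin and DMSO controls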
CHOP inh – blocks CHOP induction under ER stress. CHO-K1 CHOP-promoter luciferase, tunicamycin-induced, 15-18 h. inhibition, % at 10 µM. hit rate 3.8% among 220,000. AID 2732;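 active = compounds that reduced the stress-induced luciferase reporter signal by more than about 70% of percent inhibition, limit read from the data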
UPR CHOP confirm – confirmation of apoptotic unfolded protein response (CHOP) activators. CHO-CHOP cells, CHOP-luciferase reporter luminescence; percent of tunicamycin response, DMSO as zero. AID 463112. activation, % at 10 µM. hit rate 64% among 1,000. shares compounds with CHOP UPR activ; in the data active = activation above about 33%
A number is an active result. The sample as a whole holds a higher share of hits than the screen did.

How did O=C(/C=C/c1c(F)cccc1Cl)c1ccc(O)cc1 do in these assays?
697 NFkB inh: inactive; Jurkat NFkB inh: inactive; CHOP UPR activ: 60; UPR XBP1 act: inactive; CHOP inh: inactive; UPR CHOP confirm: inactive

What do the screens show for `CCN(CC(=O)Nc1ccc(NC(C)=O)cc1)C(=O)/C=C/c1ccc(S(=O)(=O)N2CCCCCC2)cc1`?
697 NFkB inh: inactive; Jurkat NFkB inh: inactive; CHOP UPR activ: inactive; UPR XBP1 act: inactive

Results for CCOc1ccc2nc(SC3CC(=O)N(c4ccc(C)cc4)C3=O)sc2c1 (configuration not stated) ?
697 NFkB inh: inactive; Jurkat NFkB inh: inactive; CHOP UPR activ: 45; UPR XBP1 act: inactive; CHOP inh: inactive; UPR CHOP confirm: 65

How did CC1(c2ccc3c(c2)OCCCO3)NC(=O)N(CC(=O)NCCc2ccccc2)C1=O (configuration not stated) do in these assays?
697 NFkB inh: inactive; Jurkat NFkB inh: inactive; CHOP UPR activ: inactive; UPR XBP1 act: inactive

How did Cc1nc2scc(-c3ccccc3)c2c(=O)n1N=C1C=CC(=O)C=C1 do in these assays?
697 NFkB inh: inactive; Jurkat NFkB inh: inactive; CHOP UPR activ: 89.7; UPR XBP1 act: inactive; CHOP inh: 109.7; UPR CHOP confirm: inactive

How did O=C(Nc1ccccc1N1CCCC1)c1cccnc1 do in these assays?
697 NFkB inh: inactive; Jurkat NFkB inh: inactive; CHOP UPR activ: inactive; UPR XBP1 act: inactive; CHOP inh: inactive

What do the screens show for `CC(C)(C)c1ccc(/C=C(\c2nc3ccccc3[nH]2)S(=O)(=O)c2ccccc2)cc1`?
697 NFkB inh: inactive; Jurkat NFkB inh: inactive; CHOP UPR activ: 55.9; UPR XBP1 act: inactive; UPR CHOP confirm: 71.1

Results for COc1ccccc1/C=C1\CCC(C2CCCC2)C1=O (configuration not stated) ?
697 NFkB inh: inactive; Jurkat NFkB inh: inactive; CHOP UPR activ: inactive; UPR XBP1 act: inactive

Results for N#C/C(=C\Nc1ccccc1O)c1nc2ccccc2o1 ?
CHOP inh: inactive

Results for C/C(CC1CC2=C(CC1(C)C)C(C)(C)CCC2)=N\NC(N)=S (configuration not stated) ?
697 NFkB inh: inactive; Jurkat NFkB inh: inactive; CHOP UPR activ: 57.0; UPR XBP1 act: inactive; CHOP inh: inactive; UPR CHOP confirm: inactive

How did CCN(c1ccccc1C(=O)O)S(=O)(=O)c1cccc2nsnc12 do in these assays?
697 NFkB inh: inactive; Jurkat NFkB inh: inactive; CHOP UPR activ: inactive; UPR XBP1 act: inactive

What do the screens show for `CC(OC(=O)c1snc(C(=O)NC2CCCCC2)c1N)C(=O)NC1CCCCC1` (configuration not stated)?
697 NFkB inh: inactive; Jurkat NFkB inh: inactive; CHOP UPR activ: inactive; UPR XBP1 act: inactive; CHOP inh: inactive

Results for O=C(N/N=C(\c1ccccc1)c1ccccn1)c1cccc([N+](=O)[O-])c1 ?
697 NFkB inh: inactive; Jurkat NFkB inh: inactive; CHOP UPR activ: 136.0; UPR XBP1 act: inactive; CHOP inh: inactive; UPR CHOP confirm: 319.0

How did CC1CCCCC1NC(=O)NC(=O)CCl (configuration not stated) do in these assays?
697 NFkB inh: inactive; Jurkat NFkB inh: inactive; CHOP UPR activ: 42; UPR XBP1 act: inactive; CHOP inh: inactive; UPR CHOP confirm: inactive

Results for CCc1ccc(OCC(=O)NC(NC(=S)Nc2ccccc2C)C(Cl)(Cl)Cl)cc1 (configuration not stated) ?
697 NFkB inh: inactive; Jurkat NFkB inh: inactive; CHOP UPR activ: inactive; UPR XBP1 act: inactive; CHOP inh: inactive

How did CCCCCOc1ccc(N2C(=O)CC(N(O)c3ccccc3)C2=O)cc1 (configuration not stated) do in these assays?
697 NFkB inh: inactive; Jurkat NFkB inh: inactive; CHOP UPR activ: 112.4; UPR XBP1 act: inactive; CHOP inh: inactive; UPR CHOP confirm: 142.8

Results for CCc1ccccc1NC(=S)N(Cc1ccc(C(=O)O)cc1)Cc1ccc(OC)c(OC)c1 ?
697 NFkB inh: inactive; Jurkat NFkB inh: inactive; CHOP UPR activ: inactive; UPR XBP1 act: inactive; CHOP inh: inactive

Results for NC(=O)C1CCN(C(=O)CN(C2CCCCC2)S(=O)(=O)c2ccc(F)cc2)CC1 ?
697 NFkB inh: inactive; Jurkat NFkB inh: inactive; CHOP UPR activ: inactive; UPR XBP1 act: inactive

What do the screens show for `Cc1ccc2c(c1)sc1nc(=O)n(-c3ccc(Cl)c(Cl)c3)c(=O)n12`?
697 NFkB inh: inactive; Jurkat NFkB inh: inactive; CHOP UPR activ: inactive; UPR XBP1 act: inactive; CHOP inh: inactive

How did O=C(NCCc1ccco1)c1cc(COc2cccc(C(F)(F)F)c2)on1 do in these assays?
697 NFkB inh: inactive; Jurkat NFkB inh: inactive; CHOP UPR activ: inactive; UPR XBP1 act: inactive

Results for Oc1ccc(/C=N/Nc2cc(N3CCCC3)nc(N3CCCC3)n2)cc1O ?
697 NFkB inh: inactive; Jurkat NFkB inh: inactive; CHOP UPR activ: 126; UPR XBP1 act: inactive; CHOP inh: inactive; UPR CHOP confirm: 124

How did O=C(CCc1ccc(O)c(O)c1)N/N=C/c1ccc2c(c1)OCO2 do in these assays?
697 NFkB inh: inactive; Jurkat NFkB inh: inactive; CHOP UPR activ: 49; UPR XBP1 act: 34; UPR CHOP confirm: inactive

How did c1ccc(COc2ccc(Nc3ncnc4nc[nH]c34)cc2)cc1 do in these assays?
697 NFkB inh: inactive; Jurkat NFkB inh: inactive; CHOP UPR activ: inactive; UPR XBP1 act: inactive; CHOP inh: inactive

How did COC(=O)C1=C(C(=O)OC)SC2(S1)C(C(=O)OC)=C(C(=O)OC)SC1=C2c2cccc(C)c2NC1(C)C do in these assays?
697 NFkB inh: inactive; Jurkat NFkB inh: inactive; CHOP UPR activ: 40.5; UPR XBP1 act: inactive; CHOP inh: inactive; UPR CHOP confirm: inactive

How did O=C(CSc1ccc2ccccc2c1)NCCc1ccc(O)c(O)c1 do in these assays?
697 NFkB inh: inactive; Jurkat NFkB inh: inactive; CHOP UPR activ: 55; UPR XBP1 act: inactive; CHOP inh: inactive; UPR CHOP confirm: 46

How did Cc1nnc(SCc2cc(=O)[nH]c(/N=C(\N)Nc3ccccc3)n2)s1 do in these assays?
697 NFkB inh: inactive; Jurkat NFkB inh: inactive; CHOP UPR activ: inactive; UPR XBP1 act: inactive; CHOP inh: inactive

Results for N#Cc1c(C(F)(F)F)cc(-c2cccs2)nc1SCc1cccnc1 ?
697 NFkB inh: inactive; Jurkat NFkB inh: inactive; CHOP UPR activ: inactive; UPR XBP1 act: inactive; CHOP inh: inactive

Results for O=C(NCc1ccc2c(c1)OCO2)c1ccccc1Cl ?
697 NFkB inh: inactive; Jurkat NFkB inh: inactive; CHOP UPR activ: inactive; UPR XBP1 act: inactive

What do the screens show for `C=CCOc1ccc(C(=O)/C=C2/C(=O)Nc3ccccc32)cc1`?
697 NFkB inh: inactive; Jurkat NFkB inh: inactive; CHOP UPR activ: inactive; UPR XBP1 act: inactive

How did O=C(Nc1nc2cc3c(cc2s1)OCO3)C1CC1 do in these assays?
697 NFkB inh: inactive; Jurkat NFkB inh: inactive; CHOP UPR activ: inactive; UPR XBP1 act: inactive; CHOP inh: inactive

What do the screens show for `CS(=O)(=O)c1ccc(S(=O)CC(=O)Oc2ccc(Cl)cc2)c([N+](=O)[O-])c1` (configuration not stated)?
697 NFkB inh: inactive; Jurkat NFkB inh: inactive; CHOP UPR activ: 51; UPR XBP1 act: inactive; CHOP inh: 108; UPR CHOP confirm: inactive

High-throughput results (PubChem)
